{"data": "Measured values of several laboratories", "read-out": "cell growth or viability", "note": "Compare with care: the assays were run in different laboratories."}
{"SMILES": "CCOc1ccc(/C=C2\\SC(=S)N(CC(=O)Nc3ccccc3)C2=O)cc1", "cell line": "A549", "assay": "MTT", "setting": "10 µM", "endpoint": "inhibition", "result": "48.2%"}
{"SMILES": "O=C1Nc2ccccc2C1=NNc1nnc2n1N=C(c1ccccc1)CS2", "cell line": "OVCAR-4", "assay": "SRB", "setting": "10 µM", "endpoint": "inhibition", "result": "41%"}
{"SMILES": "COc1cccc(NC(=O)CN2C(=O)/C(=C/c3cccs3)SC2=S)c1", "cell line": "A549", "assay": "MTT", "setting": "10 µM", "endpoint": "inhibition", "result": "12.4%"}
{"SMILES": "COc1cccc(Oc2ccccc2NC(=O)CNC(=O)c2cccc3ccccc23)c1", "cell line": "OVCAR-4", "assay": "SRB", "setting": "48 h", "endpoint": "GI50", "result": "776 nM"}
{"SMILES": "COc1ccc(-c2ccc(-c3ccc(C(=N)N)nc3)s2)cc1Cl", "cell line": "OVCAR-4", "assay": "SRB", "endpoint": "GI50", "result": "1740 nM"}
{"SMILES": "O=C(CN1C(=O)/C(=C/c2ccccc2)SC1=S)Nc1ccccc1", "cell line": "A549", "assay": "MTT", "setting": "10 µM", "endpoint": "inhibition", "result": "43.3%"}
{"SMILES": "NC(=O)c1cc(Cl)ccc1NC(=O)COc1ccccc1", "cell line": "OVCAR-4", "endpoint": "GI50", "result": "> 100000 nM"}
{"SMILES": "COc1cc(-c2ccc(-c3ccc(C(=N)N)nc3)s2)cc(OC)c1OC", "cell line": "OVCAR-4", "assay": "SRB", "endpoint": "GI50", "result": "2690 nM"}
{"SMILES": "Cn1nnc2c(C(N)=O)ncn2c1=O", "cell line": "AZ-521", "endpoint": "EC50", "result": "173000 nM"}
{"SMILES": "CC(C)C[C@H](NC(=O)[C@H](Cc1ccccc1)NC(=O)c1cnccn1)B(O)O", "cell line": "HCC38", "assay": "ATP luminescence", "endpoint": "IC50", "result": "9.9 nM"}
